According to ChEMBL document CHEMBL1137643, “In vitro and in vivo activities of novel fluoroquinolones alone and in combination with clarithromycin against clinically isolated Mycobacterium avium complex strains in Japan” (2007):
Converted amounts (≈) assume the structure as drawn.

Key:
Assay type in all cases: functional
[1] = test system: Mycobacterium avium complex sp.; assay: Antimycobacterial activity against Mycobacterium avium complex N018 infected C57BL/6J mouse assessed as spleen bacterial count at 100 mg/kg/day dosed through gavage route administered for 28 days post bacterial challenge measured 2 days after last dose
Summary of the method: (§1)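 Mice given 1.0 × 10^7 to 3.0 × 10^7 CFU in 100 μl via tail vein; daily gavage dosing began day 21 for 28 days; distilled-water controls. Sacrifice 48 h after last dose. Organ portions homogenized in 1 ml saline, diluted in 7H9, plated on 7H10; log10 CFU/organ, mean ± SEM, 5 mice/group. Experiment run twice; ANOVA with Fisher's PLSD.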

[2] = test system: Mycobacterium avium complex sp.; assay: Antimycobacterial activity against Mycobacterium avium complex N084 infected C57BL/6J mouse assessed as lung bacterial count at 100 mg/kg/day dosed through gavage route administered for 28 days post bacterial challenge measured 2 days after last dose; summary of the method: as §1
[3] = test system: Mycobacterium intracellulare; assay: Antimycobacterial activity against Mycobacterium intracellular JATA52-01 after 14 days by broth microdilution method; settings: JATA52-01, 336 h
Summary of the method: (§2)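 Broth microdilution in Middlebrook 7H9 (OADC, Tween 80, glycerol); twofold dilutions giving final 0.125–128 μg/ml; inoculum 1.0 × 10^5 CFU/well; 14 days at 37°C. MIC = lowest concentration completely inhibiting growth. Triplicate tests. Inocula from 7H10 agar colonies (21 days) subcultured in 7H9 for 7 days at 37°C, stored at −80°C.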

[4] = test system: Mycobacterium avium complex sp.; assay: Antimycobacterial activity against Mycobacterium avium complex N016 after 14 days by broth microdilution method; settings: N016, 336 h; summary of the method: as §2
[5] = test system: Mycobacterium avium complex sp.; assay: Antimycobacterial activity against Mycobacterium avium complex N018 after 14 days by broth microdilution method; settings: N018, 336 h; summary of the method: as §2
[6] = test system: Mycobacterium avium complex sp.; assay: Antimycobacterial activity against Mycobacterium avium complex N084 after 14 days by broth microdilution method; settings: N084, 336 h; summary of the method: as §2
[7] = test system: Mycobacterium avium complex sp.; assay: Antimycobacterial activity against Mycobacterium avium complex after 14 days by broth microdilution method; settings: 336 h; summary of the method: as §2
Mycobacterium avium [8] = assay: Antimycobacterial activity against Mycobacterium avium JATA51-01 infected C57BL/6J mouse assessed as lung bacterial count at 100 mg/kg/day dosed through gavage route administered for 28 days post bacterial challenge measured 2 days after last dose
Summary of the method: (§3)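 Mice infected via tail vein with 1.0 × 10^7 to 3.0 × 10^7 CFU in 100 μl saline; daily oral gavage started day 21, for 28 days; distilled-water controls; sacrificed 48 h after last dose; lungs, liver, spleen homogenized in saline, serially diluted in 7H9, plated on 7H10 agar; log10 CFU/organ, mean ± SEM, 5 mice/group; ANOVA with Fisher's PLSD; experiment done twice.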

Mycobacterium avium [9] = assay: Antimycobacterial activity against Mycobacterium avium JATA51-01 infected C57BL/6J mouse assessed as liver bacterial count at 100 mg/kg/day dosed through gavage route administered for 28 days post bacterial challenge measured 2 days after last dose; summary of the method: as §3
Mycobacterium avium [10] = assay: Antimycobacterial activity against Mycobacterium avium JATA51-01 infected C57BL/6J mouse assessed as spleen bacterial count at 100 mg/kg/day dosed through gavage route administered for 28 days post bacterial challenge measured 2 days after last dose; summary of the method: as §3
[11] = test system: Mycobacterium intracellulare; assay: Antimycobacterial activity against Mycobacterium intracellular JATA52-01 infected C57BL/6J mouse assessed as lung bacterial count at 100 mg/kg/day dosed through gavage route administered for 28 days post bacterial challenge measured 2 days after last dose; summary of the method: as §1
[12] = test system: Mycobacterium intracellulare; assay: Antimycobacterial activity against Mycobacterium intracellular JATA52-01 infected C57BL/6J mouse assessed as liver bacterial count at 100 mg/kg/day dosed through gavage route administered for 28 days post bacterial challenge measured 2 days after last dose; summary of the method: as §1
[13] = test system: Mycobacterium intracellulare; assay: Antimycobacterial activity against Mycobacterium intracellular JATA52-01 infected C57BL/6J mouse assessed as spleen bacterial count at 100 mg/kg/day dosed through gavage route administered for 28 days post bacterial challenge measured 2 days after last dose; summary of the method: as §1
[14] = test system: Mycobacterium avium complex sp.; assay: Antimycobacterial activity against Mycobacterium avium complex N016 infected C57BL/6J mouse assessed as lung bacterial count at 100 mg/kg/day dosed through gavage route administered for 28 days post bacterial challenge measured 2 days after last dose; summary of the method: as §1
[15] = test system: Mycobacterium avium complex sp.; assay: Antimycobacterial activity against Mycobacterium avium complex N016 infected C57BL/6J mouse assessed as liver bacterial count at 100 mg/kg/day dosed through gavage route administered for 28 days post bacterial challenge measured 2 days after last dose; summary of the method: as §1
[16] = test system: Mycobacterium avium complex sp.; assay: Antimycobacterial activity against Mycobacterium avium complex N016 infected C57BL/6J mouse assessed as spleen bacterial count at 100 mg/kg/day dosed through gavage route administered for 28 days post bacterial challenge measured 2 days after last dose; summary of the method: as §1
[17] = test system: Mycobacterium avium complex sp.; assay: Antimycobacterial activity against Mycobacterium avium complex N018 infected C57BL/6J mouse assessed as lung bacterial count at 100 mg/kg/day dosed through gavage route administered for 28 days post bacterial challenge measured 2 days after last dose; summary of the method: as §1
[18] = test system: Mycobacterium avium complex sp.; assay: Antimycobacterial activity against Mycobacterium avium complex N018 infected C57BL/6J mouse assessed as liver bacterial count at 100 mg/kg/day dosed through gavage route administered for 28 days post bacterial challenge measured 2 days after last dose; summary of the method: as §1
[19] = test system: Mycobacterium avium complex sp.; assay: Antimycobacterial activity against Mycobacterium avium complex N084 infected C57BL/6J mouse assessed as liver bacterial count at 100 mg/kg/day dosed through gavage route administered for 28 days post bacterial challenge measured 2 days after last dose; summary of the method: as §1
[20] = test system: Mycobacterium avium complex sp.; assay: Antimycobacterial activity against Mycobacterium avium complex N084 infected C57BL/6J mouse assessed as spleen bacterial count at 100 mg/kg/day dosed through gavage route administered for 28 days post bacterial challenge measured 2 days after last dose; summary of the method: as §1
[21] = test system: Mycobacterium avium complex sp.; assay: Antimycobacterial activity against Mycobacterium avium complex N018 infected C57BL/6J mouse assessed as liver bacterial count at 200 mg/kg/day dosed through gavage route administered for 28 days post bacterial challenge measured 2 days after last dose; summary of the method: as §1
[22] = test system: Mycobacterium avium complex sp.; assay: Antimycobacterial activity against Mycobacterium avium complex N018 infected C57BL/6J mouse assessed as lung bacterial count at 200 mg/kg/day dosed through gavage route administered for 28 days post bacterial challenge measured 2 days after last dose; summary of the method: as §1
[23] = test system: Mycobacterium avium complex sp.; assay: Antimycobacterial activity against Mycobacterium avium complex N018 infected C57BL/6J mouse assessed as spleen bacterial count at 200 mg/kg/day dosed through gavage route administered for 28 days post bacterial challenge measured 2 days after last dose; summary of the method: as §1
Mycobacterium avium [24] = assay: Antimycobacterial activity against Mycobacterium avium JATA51-01 after 14 days by broth microdilution method; settings: JATA51-01, 336 h
Summary of the method: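 Broth microdilution in 7H9 (10% OADC, 0.05% Tween 80, 0.2% glycerol); twofold drug dilutions, final 0.125–128 μg/ml; inoculum 1.0 × 10^5 CFU/well from 7-day 37°C subculture of 21-day 7H10 colonies; 14 days at 37°C; MIC = lowest concentration with complete growth inhibition; triplicate.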

Mycobacterium avium [25] = assay: Antimycobacterial activity against Mycobacterium avium JATA51-01 infected C57BL/6J mouse assessed as lung bacterial count at 200 mg/kg/day dosed through gavage route administered for 28 days post bacterial challenge measured 2 days after last dose; summary of the method: as §3
Mycobacterium avium [26] = assay: Antimycobacterial activity against Mycobacterium avium JATA51-01 infected C57BL/6J mouse assessed as liver bacterial count at 200 mg/kg/day dosed through gavage route administered for 28 days post bacterial challenge measured 2 days after last dose; summary of the method: as §3
Mycobacterium avium [27] = assay: Antimycobacterial activity against Mycobacterium avium JATA51-01 infected C57BL/6J mouse assessed as spleen bacterial count at 200 mg/kg/day dosed through gavage route administered for 28 days post bacterial challenge measured 2 days after last dose; summary of the method: as §3
[28] = test system: Mycobacterium intracellulare; assay: Antimycobacterial activity against Mycobacterium intracellular JATA52-01 infected C57BL/6J mouse assessed as lung bacterial count at 200 mg/kg/day dosed through gavage route administered for 28 days post bacterial challenge measured 2 days after last dose; summary of the method: as §1
[29] = test system: Mycobacterium intracellulare; assay: Antimycobacterial activity against Mycobacterium intracellular JATA52-01 infected C57BL/6J mouse assessed as liver bacterial count at 200 mg/kg/day dosed through gavage route administered for 28 days post bacterial challenge measured 2 days after last dose; summary of the method: as §1
[30] = test system: Mycobacterium intracellulare; assay: Antimycobacterial activity against Mycobacterium intracellular JATA52-01 infected C57BL/6J mouse assessed as spleen bacterial count at 200 mg/kg/day dosed through gavage route administered for 28 days post bacterial challenge measured 2 days after last dose; summary of the method: as §1
[31] = test system: Mycobacterium avium complex sp.; assay: Antimycobacterial activity against Mycobacterium avium complex N016 infected C57BL/6J mouse assessed as lung bacterial count at 200 mg/kg/day dosed through gavage route administered for 28 days post bacterial challenge measured 2 days after last dose; summary of the method: as §1
[32] = test system: Mycobacterium avium complex sp.; assay: Antimycobacterial activity against Mycobacterium avium complex N016 infected C57BL/6J mouse assessed as liver bacterial count at 200 mg/kg/day dosed through gavage route administered for 28 days post bacterial challenge measured 2 days after last dose; summary of the method: as §1
[33] = test system: Mycobacterium avium complex sp.; assay: Antimycobacterial activity against Mycobacterium avium complex N016 infected C57BL/6J mouse assessed as spleen bacterial count at 200 mg/kg/day dosed through gavage route administered for 28 days post bacterial challenge measured 2 days after last dose; summary of the method: as §1
[34] = test system: Mycobacterium avium complex sp.; assay: Antimycobacterial activity against Mycobacterium avium complex N084 infected C57BL/6J mouse assessed as lung bacterial count at 200 mg/kg/day dosed through gavage route administered for 28 days post bacterial challenge measured 2 days after last dose; summary of the method: as §1
[35] = test system: Mycobacterium avium complex sp.; assay: Antimycobacterial activity against Mycobacterium avium complex N084 infected C57BL/6J mouse assessed as liver bacterial count at 200 mg/kg/day dosed through gavage route administered for 28 days post bacterial challenge measured 2 days after last dose; summary of the method: as §1
[36] = test system: Mycobacterium avium complex sp.; assay: Antimycobacterial activity against Mycobacterium avium complex N084 infected C57BL/6J mouse assessed as spleen bacterial count at 200 mg/kg/day dosed through gavage route administered for 28 days post bacterial challenge measured 2 days after last dose; summary of the method: as §1

COc1c(N2C[C@@H]3CCCN[C@@H]3C2)c(F)cc2c(=O)c(C(=O)O)cn(C3CC3)c12 [MOXIFLOXACIN]
log10cfu [1]: 6.6
log10cfu [2]: 7.9
MIC [3]: 0.5 µg/mL (≈ 1.25 µM)
MIC [4]: 0.5 µg/mL (≈ 1.25 µM)
MIC [5]: 0.5 µg/mL (≈ 1.25 µM)
MIC [6]: 0.5 µg/mL (≈ 1.25 µM)
MIC90 [7]: 2 µg/mL (≈ 4.98 µM)
log10cfu (Mycobacterium avium [8]): 8.83
log10cfu (Mycobacterium avium [9]): 9.68
log10cfu (Mycobacterium avium [10]): 9.18
log10cfu [11]: 4.83
log10cfu [12]: 4.76
log10cfu [13]: 4.15
log10cfu [14]: 5.35
log10cfu [15]: 6.53
log10cfu [16]: 6.6
log10cfu [17]: 5.79
log10cfu [18]: 7.09
log10cfu [19]: 7.78
log10cfu [20]: 7.39

C[C@H]1COc2c(N3CCN(C)CC3)c(F)cc3c(=O)c(C(=O)O)cn1c23.C[C@H]1COc2c(N3CCN(C)CC3)c(F)cc3c(=O)c(C(=O)O)cn1c23.O [LEVOFLOXACIN]
log10cfu [21]: 7.4
log10cfu [22]: 6.01
log10cfu [23]: 6.82
MIC (Mycobacterium avium [24]): 4 µg/mL
MIC [3]: 4 µg/mL
MIC [4]: 2 µg/mL
MIC [5]: 4 µg/mL
MIC [6]: 8 µg/mL
MIC90 [7]: 16 µg/mL
log10cfu (Mycobacterium avium [25]): 9.01
log10cfu (Mycobacterium avium [26]): 9.92
log10cfu (Mycobacterium avium [27]): 9.38
log10cfu [28]: 5.47
log10cfu [29]: 5.16
log10cfu [30]: 4.48
log10cfu [31]: 5.48
log10cfu [32]: 6.52
log10cfu [33]: 6.72
log10cfu [34]: 7.82
log10cfu [35]: 7.77
log10cfu [36]: 7.58
